Common to all, as to type: functional
The test system of one assay is Klebsiella aerogenes. As to the kind of experiment: Tested in vitro for antibacterial activity against Aerobacter aerogenes. The method, boiled down: (§1)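 MICs determined by twofold agar dilution in nutrient agar with 0.2% yeast extract. Organisms were inoculated onto the plates with a Steers multiple inoculator.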
A further assay has as its system Aspergillus niger. In words: Tested for antifungal activity against Aspergillus niger.
For assay [1], the system named is Bordetella bronchiseptica. As to the kind of experiment: Tested in vitro for antibacterial activity against Bordetella bronchiseptica. The method, boiled down: as §1
Another assay relates to Escherichia coli. As to the kind of experiment: Tested in vitro for antibacterial activity against Escherichia coli. The method, boiled down: as §1
In another assay the test system is Klebsiella pneumoniae. As to the kind of experiment: Tested in vitro for antibacterial activity against Klebsiella pneumoniae. The method, boiled down:
as §1

Another assay deals with Proteus vulgaris. As to the kind of experiment: Tested in vitro for antibacterial activity against Proteus volgaris. The method, boiled down: as §1
For the next assay, the system named is Pseudomonas aeruginosa. As to the kind of experiment: Tested in vitro for antibacterial activity against Pseudomonas aeruginosa. The essentials: as §1
A further assay concerns Staphylococcus aureus. In words: Tested in vitro for antibacterial activity against Staphylococcus aureus. The essentials:
as §1

The subject of another assay is Alternaria solani. As to the kind of experiment: Tested for antifungal activity against Alternaria solani.
Another assay relates to Aureobasidium pullulans. As to the kind of experiment: Tested for antifungal activity against Pullaria pullulans.

≈ marks a conversion by molar mass, not a printed value.

A word on the MIC: it is the lowest concentration found to suppress growth. Low readings indicate a more susceptible organism, high ones a less susceptible organism. `CC1=CC(=O)[C@@]2(O[C@@H]2C(=O)CC(C)C)C(=O)N1C`: the minimal inhibitory concentration (MIC) against Klebsiella aerogenes is over 100 µg/mL; in the assay with Aspergillus niger, 50 µg/mL (≈ 199 µM); in assay [1], 100 µg/mL (≈ 398 µM); in the assay on Escherichia coli it was 100 µg/mL (≈ 398 µM); in the assay on Klebsiella pneumoniae it was 50 µg/mL (≈ 199 µM); with Proteus vulgaris it was 6.3 µg/mL (≈ 25.1 µM). Further, the minimal inhibitory concentration (MIC) in the assay on Pseudomonas aeruginosa is over 100 µg/mL; with Staphylococcus aureus, 12.5 µg/mL (≈ 49.7 µM); against Alternaria solani, 6.3 µg/mL (≈ 25.1 µM).
For `CC(=O)[C@H]1O[C@@]12C(=O)C=C(C)NC2=O`, the minimum inhibitory concentration (MIC) was over 100 µg/mL against Klebsiella aerogenes; over 100 µg/mL in the assay on Aspergillus niger; over 100 µg/mL in [1]; 50 µg/mL (≈ 256 µM) with Escherichia coli; over 100 µg/mL against Klebsiella pneumoniae; over 100 µg/mL in the assay on Proteus vulgaris. The minimum inhibitory concentration (MIC) was 50 µg/mL (≈ 256 µM) in the assay on Pseudomonas aeruginosa, 100 µg/mL (≈ 512 µM) in the assay on Staphylococcus aureus, over 100 µg/mL with Alternaria solani and over 100 µg/mL in the assay with Aureobasidium pullulans.
For `CC1=CC(=O)[C@@]2(O[C@H]2C(=O)CC(C)C)C(=O)N1`, the MIC was 100 µg/mL (≈ 421 µM) in the assay on Klebsiella aerogenes; over 100 µg/mL in the assay on Aspergillus niger; 50 µg/mL (≈ 211 µM) in assay [1]; 50 µg/mL (≈ 211 µM) against Escherichia coli; 6.3 µg/mL (≈ 26.6 µM) in the assay on Klebsiella pneumoniae; 6.3 µg/mL (≈ 26.6 µM) in the assay with Proteus vulgaris. The minimal inhibitory concentration (MIC) against Pseudomonas aeruginosa was over 100 µg/mL; with Staphylococcus aureus it was 6.3 µg/mL (≈ 26.6 µM); against Alternaria solani, 50 µg/mL (≈ 211 µM).
`CC(C)CC(=O)C1OC12C(=O)CC(C)(C)CC2=O` (stereo unspecified): the MIC against Klebsiella aerogenes is 25 µg/mL (≈ 99.1 µM); in the assay on Aspergillus niger, 25 µg/mL (≈ 99.1 µM); in assay [1] it was 50 µg/mL (≈ 198 µM); against Escherichia coli, over 100 µg/mL; against Klebsiella pneumoniae, 50 µg/mL (≈ 198 µM); against Proteus vulgaris it was 50 µg/mL (≈ 198 µM). Moreover, the MIC with Pseudomonas aeruginosa stood at 50 µg/mL (≈ 198 µM); in the assay with Staphylococcus aureus it was 25 µg/mL (≈ 99.1 µM); against Alternaria solani, 3.1 µg/mL (≈ 12.3 µM); in the assay with Aureobasidium pullulans it was 6.3 µg/mL (≈ 25 µM).
For the molecule `CC1=CC(=O)[C@@]2(O[C@H]2C(=O)CC(C)C)C(=O)N1C`, the MIC with Klebsiella aerogenes is over 100 µg/mL; in the assay with Aspergillus niger, over 100 µg/mL; in assay [1], 100 µg/mL (≈ 398 µM); in the assay with Escherichia coli, over 100 µg/mL; in the assay on Klebsiella pneumoniae it was 100 µg/mL (≈ 398 µM); with Proteus vulgaris, 12.5 µg/mL (≈ 49.7 µM). Further, the minimum inhibitory concentration (MIC) against Pseudomonas aeruginosa is over 100 µg/mL; against Staphylococcus aureus, 25 µg/mL (≈ 99.5 µM); against Alternaria solani it was 12.5 µg/mL (≈ 49.7 µM).
On to `CC1=CC(=O)C2(OC2C(=O)CC(C)C)C(=O)N1` (stereo unspecified), for which the MIC is 100 µg/mL (≈ 421 µM) in the assay on Klebsiella aerogenes; over 100 µg/mL in the assay with Aspergillus niger; 33.9 µg/mL (≈ 143 µM) in [1]; 50 µg/mL (≈ 211 µM) against Escherichia coli; 4.7 µg/mL (≈ 19.8 µM) against Klebsiella pneumoniae; 4.7 µg/mL (≈ 19.8 µM) with Proteus vulgaris. Also, the MIC was over 100 µg/mL against Pseudomonas aeruginosa, 4.7 µg/mL (≈ 19.8 µM) in the assay with Staphylococcus aureus, 100 µg/mL (≈ 421 µM) with Alternaria solani and over 100 µg/mL against Aureobasidium pullulans.
Turning to `CCCCCCCCCC(=O)[C@@H]1O[C@@]12C(=O)C=C(C)NC2=O`, the minimal inhibitory concentration (MIC) with Aspergillus niger is 1.6 µg/mL (≈ 5.21 µM); in [1] it was 0.8 µg/mL (≈ 2.6 µM); against Escherichia coli, over 100 µg/mL; in the assay with Klebsiella pneumoniae it was over 100 µg/mL; in the assay with Staphylococcus aureus, 0.8 µg/mL (≈ 2.6 µM); in the assay on Alternaria solani, 0.2 µg/mL (≈ 0.651 µM). Besides, 0.2 µg/mL (≈ 0.651 µM) was the least that counted as inhibitory against Aureobasidium pullulans (MIC).
For `CCCCCCCCCC(=O)[C@H]1O[C@@]12C(=O)C=C(C)NC2=O`, the MIC in the assay with Aspergillus niger is 0.2 µg/mL (≈ 0.651 µM); in assay [1] it was 3.1 µg/mL (≈ 10.1 µM); against Escherichia coli, over 100 µg/mL; in the assay on Klebsiella pneumoniae, over 100 µg/mL; in the assay with Proteus vulgaris it was 12.5 µg/mL (≈ 40.7 µM); against Staphylococcus aureus it was 0.4 µg/mL (≈ 1.3 µM). Moreover, the MIC against Alternaria solani and in the assay on Aureobasidium pullulans was 0.2 µg/mL (≈ 0.651 µM) throughout.
`CC(=O)[C@@H]1O[C@@]12C(=O)C=C(C)NC2=O`: the MIC (against Klebsiella aerogenes; in the assay on Aspergillus niger; in assay [1]; in the assay on Escherichia coli; in the assay with Klebsiella pneumoniae; in the assay with Proteus vulgaris) was over 100 µg/mL in each case. Moreover, the MIC in the assay with Pseudomonas aeruginosa, in the assay with Staphylococcus aureus, in the assay on Alternaria solani and against Aureobasidium pullulans was over 100 µg/mL each time.
In the case of `CC1=CC(=O)[C@@]2(O[C@@H]2C(=O)CC(C)C)C(=O)N1`, the minimal inhibitory concentration (MIC) against Klebsiella aerogenes is over 100 µg/mL; in the assay with Aspergillus niger, over 100 µg/mL; in [1], 50 µg/mL (≈ 211 µM); with Escherichia coli it was 50 µg/mL (≈ 211 µM); in the assay on Klebsiella pneumoniae, 6.3 µg/mL (≈ 26.6 µM); in the assay with Proteus vulgaris, 3.1 µg/mL (≈ 13.1 µM). For the same molecule, the minimum inhibitory concentration (MIC) against Pseudomonas aeruginosa was over 100 µg/mL; with Staphylococcus aureus, 6.3 µg/mL (≈ 26.6 µM); with Alternaria solani, 25 µg/mL (≈ 105 µM).

The values above are taken from ChEMBL document CHEMBL1121393, “Synthesis and biological activity of flavipucine analogues” (1980).
